pKi: −log10 of the molar value. Active and inactive are the calls of the source. The calls are words filed in the database; no cut-off is given here.
Assays:
[1] = Plasma clearance in rat; type: ADME, organism-based
Summary of the method: (§1)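 Pharmacokinetics from six animals per species: three dosed iv and three dosed po.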

[2] = Half life in rat; type: ADME, organism-based; details: in vivo; summary of the method: as §1
[3] = Oral bioavailability in rat; type: ADME, organism-based; details: in vivo; summary of the method: as §1
[4] = target: T1, GABA-A receptor; anion channel (Rattus norvegicus) (UniProt O09028+P15431+P18506+P18508+P19969+P20236+P23574+P23576+P28471+P28473+P30191+P62813+P63079+P63138+Q91ZM7+Q9ES14); assay: Receptor occupancy in vivo by displacement of [3H]Ro 15-1788 binding from GABA-A receptor in rat, po; type: functional, organism-based
Summary of the method: (§2)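 Rat in vivo occupancy measured by [3H]Ro 15-1788 binding after oral dosing. Rats taken as a subgroup after the plus-maze trial, i.e. 30 min post-dose or later. ED50 derived from dose-dependent occupancy. Mean ± SEM, n = 5-10/group.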

[5] = target: T2, GABA-A receptor; alpha-5/beta-3/gamma-2 (Homo sapiens, UniProt P18507+P28472+P31644); assay: Displacement of [3H]Ro-151788 from recombinant human GABA-Aalpha5 receptor plus beta3gamma2; type: protein-complex assay
T2 sequence (P18507 whole entry): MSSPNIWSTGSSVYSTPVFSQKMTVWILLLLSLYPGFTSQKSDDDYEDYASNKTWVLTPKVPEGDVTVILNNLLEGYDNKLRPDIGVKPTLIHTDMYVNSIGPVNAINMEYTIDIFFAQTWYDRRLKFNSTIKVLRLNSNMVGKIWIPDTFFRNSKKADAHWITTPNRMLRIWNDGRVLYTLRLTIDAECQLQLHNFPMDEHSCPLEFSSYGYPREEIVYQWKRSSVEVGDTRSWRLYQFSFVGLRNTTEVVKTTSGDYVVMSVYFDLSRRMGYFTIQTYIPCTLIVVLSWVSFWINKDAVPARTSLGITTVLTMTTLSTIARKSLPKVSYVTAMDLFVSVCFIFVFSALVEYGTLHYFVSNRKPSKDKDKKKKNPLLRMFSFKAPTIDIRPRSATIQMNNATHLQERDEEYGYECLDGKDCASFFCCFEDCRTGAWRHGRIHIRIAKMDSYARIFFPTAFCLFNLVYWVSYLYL
T2 sequence (P28472 whole entry): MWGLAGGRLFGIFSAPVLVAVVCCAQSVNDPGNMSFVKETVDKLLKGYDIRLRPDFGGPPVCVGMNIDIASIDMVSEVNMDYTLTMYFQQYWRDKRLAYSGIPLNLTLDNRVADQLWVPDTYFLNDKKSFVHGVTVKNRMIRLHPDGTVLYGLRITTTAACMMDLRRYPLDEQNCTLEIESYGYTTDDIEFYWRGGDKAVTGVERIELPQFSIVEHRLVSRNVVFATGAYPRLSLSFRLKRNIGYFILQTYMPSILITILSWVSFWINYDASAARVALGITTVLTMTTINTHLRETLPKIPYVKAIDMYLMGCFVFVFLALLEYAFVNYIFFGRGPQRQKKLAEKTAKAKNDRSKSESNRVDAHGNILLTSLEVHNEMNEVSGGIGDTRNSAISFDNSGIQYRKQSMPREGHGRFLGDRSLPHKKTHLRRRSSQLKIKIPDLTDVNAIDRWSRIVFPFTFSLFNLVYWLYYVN
T2 sequence (P31644 whole entry): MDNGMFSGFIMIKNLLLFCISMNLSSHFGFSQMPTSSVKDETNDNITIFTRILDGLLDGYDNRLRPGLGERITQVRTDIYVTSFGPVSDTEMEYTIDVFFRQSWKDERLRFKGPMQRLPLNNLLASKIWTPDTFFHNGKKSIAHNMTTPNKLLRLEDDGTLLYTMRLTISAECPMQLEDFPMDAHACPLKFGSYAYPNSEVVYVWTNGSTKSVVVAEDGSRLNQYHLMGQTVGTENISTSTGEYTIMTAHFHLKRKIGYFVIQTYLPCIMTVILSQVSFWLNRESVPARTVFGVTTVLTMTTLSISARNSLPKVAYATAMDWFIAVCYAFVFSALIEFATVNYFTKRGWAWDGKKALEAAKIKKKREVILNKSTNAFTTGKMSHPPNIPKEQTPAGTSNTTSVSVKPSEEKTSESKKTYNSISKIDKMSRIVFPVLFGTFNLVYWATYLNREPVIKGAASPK
Summary of the method: (§3)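 Benzodiazepine-site binding on stably transfected αxβ3γ2 receptors (x = 1, 2, 3 or 5). Inhibition curves run with [3H]Ro15-1788 at roughly twice its Kd. Ki derived by Cheng-Prusoff equation. Mean of three to six determinations.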

Rattus norvegicus = assay: Anxiolytic activity in rat plus-maze assay at 1 mg/kg, po; type: functional, organism-based; parameters: dose 1 mg/kg
Summary of the method: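 Rats given vehicle (0.5% methyl cellulose) or compound orally; chlordiazepoxide 5 mg/kg ip as positive control. Placed on elevated plus maze 30 min after dosing; time on open arms recorded as anxiety index. Significance versus vehicle at p < 0.05; mean ± SEM, n = 16-18/group.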

[6] = Plasma clearance in dog; type: ADME, organism-based, Canis lupus familiaris; summary of the method: as §1
[7] = Half life in dog; type: ADME, organism-based, Canis lupus familiaris; details: in vivo; summary of the method: as §1
[8] = Oral bioavailability in dog; type: ADME, organism-based, Canis lupus familiaris; details: in vivo; summary of the method: as §1
[9] = Plasma clearance in Rhesus monkey; type: ADME, organism-based, Macaca mulatta; summary of the method: as §1
[10] = Half life in Rhesus monkey; type: ADME, organism-based, Macaca mulatta; details: in vivo; summary of the method: as §1
[11] = Oral bioavailability in Rhesus monkey; type: ADME, organism-based, Macaca mulatta; details: in vivo; summary of the method: as §1
[12] = target: GABA-A receptor; alpha-5/beta-3/gamma-2 (Homo sapiens) (UniProt P18507+P28472+P31644); assay: Efficacy against recombinant human GABA-Aalpha5 plus beta-3-gamma-2 expressed in L(tk-) cells by whole cell patch clamp method; type: functional, cell-based
Summary of the method: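 Whole-cell patch clamp on αxβ3γ2 receptors stably expressed in L(tk-) cells, measuring the effect on current evoked by an EC20-equivalent of GABA. Reported relative to full agonist chlordiazepoxide (=1.0), or as direct percent modulation of the EC20 control, with inverse agonism given as percent. Mean of at least four independent experiments.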

[13] = target: T3, GABA-A receptor; alpha-2/beta-3/gamma-2 (Homo sapiens, UniProt P18507+P28472+P47869); assay: Displacement of [3H]Ro-151788 from recombinant human GABA-Aalpha2 receptor plus beta3gamma2; type: protein-complex assay; summary of the method: as §3
T3 sequence (P18507 whole entry): T2 sequence (P18507 whole entry)
T3 sequence (P28472 whole entry): T2 sequence (P28472 whole entry)
T3 sequence (P47869 whole entry): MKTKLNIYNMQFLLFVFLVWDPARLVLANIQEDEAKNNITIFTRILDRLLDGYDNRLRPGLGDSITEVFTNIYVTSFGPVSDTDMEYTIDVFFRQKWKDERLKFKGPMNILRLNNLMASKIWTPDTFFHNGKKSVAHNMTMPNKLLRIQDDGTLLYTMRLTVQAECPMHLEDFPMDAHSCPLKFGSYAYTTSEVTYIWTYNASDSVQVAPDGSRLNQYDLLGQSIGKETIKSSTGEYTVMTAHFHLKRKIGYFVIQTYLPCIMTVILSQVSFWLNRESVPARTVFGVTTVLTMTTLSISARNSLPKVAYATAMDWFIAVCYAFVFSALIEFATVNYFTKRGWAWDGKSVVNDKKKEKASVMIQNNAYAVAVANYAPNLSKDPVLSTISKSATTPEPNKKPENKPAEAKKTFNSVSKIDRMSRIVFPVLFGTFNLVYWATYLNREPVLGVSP

[14] = target: T1, GABA-A receptor; anion channel (Rattus norvegicus); assay: Receptor occupancy in vivo by displacement of [3H]Ro-151788 binding from GABA-A receptor in rat at 1 mg/kg, po; type: functional, organism-based; parameters: dose 1 mg/kg; summary of the method: as §2

clearance [1] | half-life [2] | bioavailability [3] | Occ50 [4] | pKi [5] | clearance [6] | half-life [7] | bioavailability [8] | clearance [9] | half-life [10] | bioavailability [11] | Efficacy [12] | Activity [4] | pKi [13] | Activity [14] | Structure (SMILES) | Activity (Rattus norvegicus)
3 mL/min/kg | 10 h | 100% | 0.09 mg/kg | 8.55 | – | – | – | – | – | – | – | – | – | – | Fc1cnc(-c2cc(-c3ccc(F)c(-c4ncccc4F)c3)cnn2)c(F)c1 | Active
59 mL/min/kg | 1.6 h | 50% | 0.22 mg/kg | 8.22 | 17 mL/min/kg | 3.9 h | 72% | 6 mL/min/kg | 8.4 h | 46% | -5% | – | – | – | Fc1cnc(-c2cc(-c3cnnc(-c4c(F)cncc4F)c3)ccc2F)c(F)c1 | –
– | – | – | – | 8.29 | – | – | – | – | – | – | – | 0.7 mg/kg | 8.34 | – | Fc1cnc(-c2cc(-c3cnnc(-c4c(F)cc(F)cc4F)c3)ccc2F)c(F)c1 | –
1.3 mL/min/kg | 53 h | 88% | 0.52 mg/kg | 7.92 | 3.9 mL/min/kg | 15 h | 40% | – | – | – | – | – | 7.96 | 71% | Fc1cnc(-c2cc(-c3ccc(F)c(-c4ncc(F)cc4F)c3)cnn2)c(F)c1 | –

Source: ChEMBL document CHEMBL1146073, “A pyridazine series of alpha2/alpha3 subtype selective GABA A agonists for the treatment of anxiety” (J Med Chem, 2006)
